Results: ChEMBL document CHEMBL1139492, “Structure-activity relationships and effects on neuroactive steroid synthesis in a series of 2-phenylimidazo[1,2-a]pyridineacetamide peripheral benzodiazepine receptors ligands” (J Med Chem, 2005)

Columns and labels:
Translocator protein [1] = molecular target: T1, Translocator protein (Rattus norvegicus, UniProt P16257); assay: Displacement of [3H]PK11195 from peripheral benzodiazepine receptor of rat cerebral cortex; assay type: tissue-based
In short: (§1)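 Rat tissue (cerebral cortex, ovary) homogenised in 50 vol PBS pH 7.4 at 4 °C, spun at 40 000g for 30 min, washed, resuspended in 10 vol PBS. […] Filtration on polyethyleneimine-soaked GF/B filters, scintillation counting. […] Means of three experiments in duplicate; Ki reported.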

Translocator protein [2] = molecular target: T1, Translocator protein; assay: Inhibitory concentration against peripheral benzodiazepine receptor of rat cerebral cortex; assay type: tissue-based; in short: as §1
[3] = molecular target: GABA-A receptor; anion channel; assay: Inhibitory concentration of central benzodiazepine GABA-A receptor of rat cerebral cortex; assay type: tissue-based
In short: (§2)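 Rat cerebral cortex homogenised in 50 vol ice-cold 50 mM Tris-HCl pH 7.4, spun twice at 20 000g for 10 min. Membranes (0.4–0.5 mg protein) incubated with [3H]flunitrazepam for 60 min at 0 °C. Rapid filtration on GF/B filters, scintillation counting. Nonspecific binding with 5 μM diazepam. Means of three experiments in duplicate; Ki reported.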

Translocator protein [4] = molecular target: T1, Translocator protein; assay: Inhibitory concentration against peripheral benzodiazepine receptor of rat ovary; assay type: tissue-based, Female gonad; in short: as §1
Translocator protein [5] = molecular target: T1, Translocator protein; assay: Displacement of [3H]-PK11195 from peripheral benzodiazepine receptor of rat ovary; assay type: tissue-based, Female gonad; in short: as §1
[6] = molecular target: GABA-A receptor; anion channel; assay: Displacement of [3H]flunitrazepam from central benzodiazepine GABA-A receptor of rat cerebral cortex; assay type: tissue-based; in short: as §2
[7] = molecular target: Benzodiazepine receptors; peripheral & central (Rattus norvegicus) (UniProt O09028+P15431+P18506+P18508+P19969+P20236+P23574+P23576+P28471+P28473+P30191+P62813+P63079+P63138+Q91ZM7+Q9ES14+P16257); assay: Ratio of inhibition for peripheral benzodiazepine receptor of rat ovary and central benzodiazepine GABA-A receptor; assay type: tissue-based; set-up: scale not given here; details: Female gonad

T1 sequence (P16257 whole entry, looked up): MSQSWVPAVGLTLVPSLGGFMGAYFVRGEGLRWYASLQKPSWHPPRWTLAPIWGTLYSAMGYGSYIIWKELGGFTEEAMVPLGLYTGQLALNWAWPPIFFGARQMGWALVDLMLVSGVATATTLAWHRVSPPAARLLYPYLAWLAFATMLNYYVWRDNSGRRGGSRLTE

SMILES | Ki (Translocator protein [1]) [nM] | IC50 (Translocator protein [2]) [nM] | pIC50 [3] | IC50 (Translocator protein [4]) [nM] | Ki (Translocator protein [5]) [nM] | Ki [6] [µM] | Selectivity index [7]
O=C(Cc1c(-c2ccccc2)nc2c(Cl)cc(Cl)cn12)Nc1ccncc1 | 1240 | 2100 | 5 | 4100 | 2970 | 7.75 | 0.387
O=C(Cc1c(-c2ccc(Cl)cc2)nc2c(Cl)cc(Cl)cn12)N1CCCC1 | 126 | 215 | 5 | 843 | 608 | 7.01 | 1.02
O=C(Cc1c(-c2ccc(Cl)cc2)nc2c(Cl)cc(Cl)cn12)N1CCc2ccccc2C1 | 2.97 | 4.86 | 5 | 35.6 | 25.3 | 6.88 | 2.45
CCCCNC(=O)Cc1c(-c2ccc(Cl)cc2)nc2c(Cl)cc(Cl)cn12 | 170 | 390 | 5 | 290 | 170 | 6.88 | 1.54
CCCCCCN(CCCCCC)C(=O)Cc1c(-c2ccc(Cl)cc2)nc2c(Cl)cc(Cl)cn12 | 222 | 377 | 5 | 2610 | 1890 | 7.75 | 0.584
O=C(Cc1c(-c2ccc(Cl)cc2)nc2c(Cl)cc(Cl)cn12)N1CCN(Cc2ccccc2)CC1 | 12700 | 20800 | 5 | 726000 | 516000 | 6.88 | -1.86
CCCCN(C(=O)Cc1c(-c2ccc(Cl)cc2)nc2ccc(Cl)cn12)c1ccccc1 | 0.884 | 1.5 | 6.133 | 11.6 | 8.82 | 0.506 | 1.8
CCOC(=O)C1CCCN(C(=O)Cc2c(-c3ccc(Cl)cc3)nc3c(Cl)cc(Cl)cn23)C1 (stereo unspecified) | 79.8 | 143 | 5 | 2530 | 1740 | 6.88 | 0.597
O=C(Cc1c(-c2ccc(Cl)cc2)nc2c(Cl)cc(Cl)cn12)Nc1ccccc1 | 11.7 | 19.9 | 5 | 25.2 | 18.3 | 6.88 | 2.6
O=C(Cc1c(-c2ccccc2)nc2c(Cl)cc(Cl)cn12)NC1CCCCC1 | 771 | 1320 | 5 | 1310 | 942 | 7.01 | 0.884
CN(CCc1ccccn1)C(=O)Cc1c(-c2ccccc2)nc2c(Cl)cc(Cl)cn12 | 1280 | 2170 | 5 | 5060 | 3670 | 7.75 | 0.296
CC(C)(C)N(Cc1ccccc1)C(=O)Cc1c(-c2ccc(Cl)cc2)nc2c(Cl)cc(Cl)cn12 | 2100 | 3440 | 5 | 18200 | 12900 | 7.59 | -0.26
CCOC(=O)C1CCCN(C(=O)Cc2c(-c3ccc(Cl)cc3)nc3ccc(Cl)cn23)C1 (stereo unspecified) | 19.6 | 35.2 | 6.725 | 302 | 207 | 0.13 | -0.205
CC(C(=O)N(C)Cc1ccccc1)c1c(-c2ccc(Cl)cc2)nc2c(Cl)cc(Cl)cn12 (stereo unspecified) | 5770 | 9890 | 5 | 11600 | 8330 | 7.01 | –
CCCCN(CCCC)C(=O)Cc1c(-c2ccc(Cl)cc2)nc2ccc(Cl)cn12 | 1.69 | 3.27 | 7.051 | 6.73 | 4.77 | 0.0689 | 1.12
CN(Cc1ccccc1)C(=O)Cc1c(-c2ccc(Cl)cc2)nc2c(Cl)cc(Cl)cn12 | 1.38 | – | 5 | – | – | 6.88 | –
O=C(Cc1c(-c2ccccc2)nc2c(Cl)cc(Cl)cn12)N1CCCC1 | 757 | 1240 | 5 | – | 6650 | 6.88 | 0.029
O=C(Cc1c(-c2ccc(Cl)cc2)nc2c(Cl)cc(Cl)cn12)NC1CCCCC1 | 140 | 229 | 5 | 1050 | 749 | 7.59 | 0.977
O=C(Cc1c(-c2ccccc2)nc2c(Cl)cc(Cl)cn12)N1CCc2ccccc2C1 | 23.6 | 38.7 | 5 | 231 | 164 | 6.88 | 1.64
CCCN(Cc1ccc([N+](=O)[O-])cc1)C(=O)Cc1c(-c2ccc(Cl)cc2)nc2c(Cl)cc(Cl)cn12 | 16 | 27.2 | 5 | 69.7 | 50.5 | 6.88 | 2.16
CN(CCc1ccccn1)C(=O)Cc1c(-c2ccc(Cl)cc2)nc2c(Cl)cc(Cl)cn12 | 530 | 899 | 5 | 5080 | 3690 | 7.75 | 0.294
CCCCN(CCCC)C(=O)Cc1c(-c2ccc(Cl)cc2)nc2ccccn12 | – | – | – | – | – | – | 1.19
O=C(Cc1c(-c2ccc(Cl)cc2)nc2c(Cl)cc(Cl)cn12)NCc1ccccc1 | 98.8 | 169 | 5 | – | – | 7.01 | –
CC(C(=O)N(C)C1CCCCC1)c1c(-c2ccc(Cl)cc2)nc2c(Cl)cc(Cl)cn12 (stereo unspecified) | 2990 | 5150 | 5 | 3070 | 2210 | 7.01 | 0.513
CCCN(CCC)C(=O)C(C)c1c(-c2ccc(Cl)cc2)nc2c(Cl)cc(Cl)cn12 (stereo unspecified) | 701 | 1200 | 5 | 2680 | 1930 | 7.01 | 0.572
CCCCCCN(CCCCCC)C(=O)Cc1c(-c2ccc(Cl)cc2)nc2ccc(Cl)cn12 | 3.01 | 5.11 | 5.481 | 48.8 | 35.3 | 2.56 | 1.83
O=C(Cc1c(-c2ccccc2)nc2c(Cl)cc(Cl)cn12)N1CCCCC1 | 95.9 | 157 | 5 | 1460 | 1030 | 7.59 | 0.837
CCCCN(C(=O)Cc1c(-c2ccc(Cl)cc2)nc2c(Cl)cc(Cl)cn12)c1ccccc1 | 7.84 | 13.3 | 5 | 4.8 | 3.65 | 6.88 | 3.32
